From ChEMBL document CHEMBL1139574, “Synthesis and biological evaluation of novel bisphosphonates with dual activities on bone in vitro” (2005)

Columns and labels:
Format in all cases: functional
[1] = Inhibitory ratio of osteoclast precursor cells at concentration of 10e-7 M by staining with tartrate-resistant acid […]
In short: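 Osteoclast precursor cells plated at 5 × 10⁴ cells/well and cultured 8 days with or without bisphosphonate at 10^-7 M. Cells then TRAP-stained, and positive cells with three or more nuclei counted. Inhibitory ratio (%) = (control count − treated count)/control count × 100. Mean ± SE, n = 5.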

Rattus norvegicus [2] = species on record: Rattus norvegicus; assay: Proliferative activity on the of rat calvaria osteoblasts at concentration of 10e-5 M
In short: (§1)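 SD rat calvarial osteoblasts plated at 2 × 10⁴ cells/well and exposed to a range of bisphosphonate concentrations for 72 h. Proliferation read by MTT, absorbance at 492 nm. Proliferative ratio (%) = (treated − control)/control × 100. Mean ± SE, n = 3.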

Rattus norvegicus [3] = species on record: Rattus norvegicus; assay: Proliferative activity on the of rat calvaria osteoblasts at concentration of 10e-6 M; in short: as §1
Rattus norvegicus [4] = species on record: Rattus norvegicus; assay: Proliferative activity on the of rat calvaria osteoblasts at concentration of 10e-8 M; in short: as §1
Rattus norvegicus [5] = species on record: Rattus norvegicus; assay: Proliferative activity on the of rat calvaria osteoblasts at concentration of 10e-7 M; in short: as §1
[6] = Inhibitory activity of bone gamma-carboxyglutamate (gla) protein (osteocalcin) was determined at concentration of 10e-9 M in cell lysates
In short: (§2)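 Newborn Sprague-Dawley rat calvarial osteoblast-enriched cultures seeded at 5 × 10³ cells/well and treated for 72 h. Osteocalcin measured in cell lysates by radioimmunoassay. Normalized to viable cell number from MTT. Mean ± SE, n = 5.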

[7] = target: T1, Alkaline phosphatase, tissue-nonspecific isozyme (Rattus norvegicus) (UniProt P08289); assay: Inhibitory activity of Alkaline phosphatase was determined at concentration of 10e-6 M using p-nitrophenylphosphate as the substrate
T1 sequence (whole entry): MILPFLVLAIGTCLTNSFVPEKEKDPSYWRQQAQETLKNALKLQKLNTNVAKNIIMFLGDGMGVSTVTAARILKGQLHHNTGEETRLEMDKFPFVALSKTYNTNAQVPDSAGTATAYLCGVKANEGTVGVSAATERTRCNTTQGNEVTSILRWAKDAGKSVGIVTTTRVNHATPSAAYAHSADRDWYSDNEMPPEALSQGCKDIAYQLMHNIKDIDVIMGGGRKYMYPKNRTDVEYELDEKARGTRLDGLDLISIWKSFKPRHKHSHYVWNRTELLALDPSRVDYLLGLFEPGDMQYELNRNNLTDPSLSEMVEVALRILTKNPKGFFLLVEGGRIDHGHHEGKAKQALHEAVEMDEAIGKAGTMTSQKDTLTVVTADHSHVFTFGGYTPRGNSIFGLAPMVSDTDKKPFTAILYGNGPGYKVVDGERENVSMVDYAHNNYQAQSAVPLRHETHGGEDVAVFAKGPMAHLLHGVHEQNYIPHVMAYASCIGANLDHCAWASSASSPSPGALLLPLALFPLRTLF
In short: (§3)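 Primary osteoblast-enriched cells from newborn Sprague-Dawley rat calvaria, cultured in DMEM at 37 °C under 5% CO2. Seeded at 5 × 10³ cells/well and exposed to test agent for 72 h. Alkaline phosphatase activity measured with p-nitrophenylphosphate substrate. Values normalized to viable cell number from the MTT assay. Mean ± SE, n = 5.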

[8] = Inhibitory activity of bone gamma-carboxyglutamate (gla) protein (osteocalcin) was determined at concentration of 10e-7 M in cell lysates; in short: as §2
[9] = Inhibitory activity of bone gamma-carboxyglutamate (gla) protein (osteocalcin) was determined at concentration of 10e-8 M in cell lysates; in short: as §2
[10] = target: T1, Alkaline phosphatase, tissue-nonspecific isozyme (Rattus norvegicus); assay: Inhibitory activity of Alkaline phosphatase was determined at concentration of 10e-7 M using p-nitrophenylphosphate as the substrate; in short: as §3
[11] = target: T1, Alkaline phosphatase, tissue-nonspecific isozyme (Rattus norvegicus); assay: Inhibitory activity of Alkaline phosphatase was determined at concentration of 10e-8 M using p-nitrophenylphosphate as the substrate; in short: as §3
[12] = Inhibitory activity of bone gamma-carboxyglutamate (gla) protein (osteocalcin) was determined at concentration of 10e-6 M in cell lysates; in short: as §2
[13] = target: T1, Alkaline phosphatase, tissue-nonspecific isozyme (Rattus norvegicus); assay: Inhibitory activity of Alkaline phosphatase was determined at concentration of 10e-9 M using p-nitrophenylphosphate as the substrate; in short: as §3

Row | SMILES | inhibition at 0.1 µM [1] [%] | Proliferation (Rattus norvegicus [2]) [%] | Proliferation (Rattus norvegicus [3]) [%] | Proliferation (Rattus norvegicus [4]) [%] | Proliferation (Rattus norvegicus [5]) [%] | other results
1 | O=C(NCCCC(O)(P(=O)(O)O)P(=O)(O)O)c1ccccc1 | 35.6 | – | – | – | – | –
2 | O=C(NCCC(O)(P(=O)([O-])O)P(=O)([O-])O)c1ccc2c(c1)OCO2.[Na+].[Na+] | 60.2 | 9.3 | -8.3 | -0.2 | -7.3 | –
3 | Cc1ccccc1C(=O)NCCCCCC(O)(P(=O)(O)O)P(=O)(O)O | 9.4 | – | – | – | – | –
4 | COc1cccc(C(=O)NCCC(O)(P(=O)([O-])O)P(=O)([O-])O)c1.[Na+].[Na+] | 26.9 | 8.9 | 7.1 | 0.6 | -5.5 | –
5 | COc1cccc(C(=O)NCCC(O)(P(=O)([O-])O)P(=O)([O-])O)c1OC.[Na+].[Na+] | 68.1 | 35.2 | 47.4 | 26.6 | 74.4 | Activity [6]: 4.07; Activity [7]: 3.6; Activity [8]: 8.63; Activity [9]: 4.73; Activity [10]: 2.15; Activity [11]: 0.75; Activity [12]: 11.7; Activity [13]: 0.56
6 | COc1cc([N+](=O)[O-])cc(C(=O)NCCC(O)(P(=O)([O-])O)P(=O)([O-])O)c1OC.[Na+].[Na+] | 64.4 | 17.7 | -1.5 | -0.8 | 21.4 | –
7 | O=C(NCCCCCC(O)(P(=O)(O)O)P(=O)(O)O)c1cccc(Cl)c1 | 15.9 | – | – | – | – | –
8 | Cc1ccc(C(=O)NCCC(O)(P(=O)(O)O)P(=O)(O)O)cc1 | 30.4 | – | – | – | – | –
9 | COc1ccc(C(=O)NCCCCCC(O)(P(=O)(O)O)P(=O)(O)O)cc1 | 39 | – | – | – | – | –
10 | Cc1ccccc1C(=O)NCCCC(O)(P(=O)(O)O)P(=O)(O)O | 30.3 | – | – | – | – | –
11 | COc1cccc(C(=O)NCCCC(O)(P(=O)([O-])O)P(=O)([O-])O)c1.[Na+].[Na+] | 34.2 | 0.7 | -5.5 | 3.7 | -12.4 | –
12 | O=C(NCCC(O)(P(=O)(O)O)P(=O)(O)O)c1ccccc1 | 9.5 | – | – | – | – | –
